Drug metabolism data for one compound are collected here from ChEMBL document CHEMBL3526048, “In vitro metabolism of rivoglitazone, a novel peroxisome proliferator-activated receptor γ agonist, in rat, monkey, and human liver microsomes and freshly isolated hepatocytes” (Drug Metab Dispos, 2011).

Each structure is given as a SMILES string.

A short description of data set [1]: Drug metabolism in rat hepatocytes assessed as formation of 3-(4-((6-methoxy-1-methyl-1H-benzo[d]imidazol-2-yl)methoxy)phenyl)-2-(methylthio)propanoic acid at 30 uM after 3 hrs by radio-HPLC/LC-MS/MS analysis in presence of NADPH-generating system/SAM and UDPGA/SAM. In kind it is ADME, cell-based, Hepatocyte.
Data set [2] can be described thus: Drug metabolism in human hepatocytes assessed as formation of (2S,3S,4S,5R,6R)-3,4,5-trihydroxy-6-(5-(4-((6-methoxy-1-methyl-1H-benzo[d]imidazol-2-yl)methoxy)benzyl)-2,4-dioxothiazolidin-3-yl)tetrahydro-2H-pyran-2-carboxylic acid at 30 uM after 3 hrs by radio-HPLC/LC-MS/MS analysis. In kind it is ADME, cell-based, Hepatocyte.
Data set [3] can be described thus: Drug metabolism in rat hepatocytes assessed as formation of 3-(4-((6-methoxy-1-methyl-1H-benzo[d]imidazol-2-yl)methoxy)phenyl)-2-(methylthio)propanamide at 30 uM after 3 hrs by radio-HPLC/LC-MS/MS analysis in presence of NADPH-generating system/SAM. In kind it is ADME, cell-based, Hepatocyte.
The subject of a further data set is Liver microsome. Briefly: Drug metabolism in Sprague-Dawley rat liver microsomes assessed as formation of 2-((4-((2,4-dioxothiazolidin-5-yl)methyl)phenoxy)methyl)-1-methyl-1H-benzo[d]imidazol-6-yl hydrogen sulfate at 20 uM by radio-HPLC/LC-MS/MS analysis. In kind it is ADME. On the technique in general: Liver microsomes are vesicles of endoplasmic reticulum, rich in cytochrome P450 enzymes.

The target of the next data set is Cytochrome P450 3A4 (Homo sapiens, UniProt P08684). Put plainly: Activity of human CYP3A4 expressed in microsomes isolated from baculovirus infected insect cell assessed as enzyme-mediated 2-mercapto-3-(4-((6-methoxy-1-methyl-1H-benzo[d]imidazol-2-yl)methoxy)phenyl)propanamide formation at 20 uM after 2 hrs by radio-HPLC/LC-MS/MS analysis in presence of NADPH-generating system and NADPH-generating system/SAM. In kind it is ADME.

In data set [4] the target is T1, Cytochrome P450 2D6 (Homo sapiens, UniProt P10635). Briefly: Activity of human CYP2D6 expressed in microsomes isolated from baculovirus infected insect cell assessed as enzyme-mediated 5-hydroxy-5-(4-((6-methoxy-1-methyl-1H-benzo[d]imidazol-2-yl)methoxy)benzyl)thiazolidine-2,4-dione formation at 20 uM after 2 hrs by radio-HPLC/LC-MS/MS analysis in presence of NADPH-generating system and NADPH-generating system/SAM. In kind it is ADME.

In a further data set the target is Cytochrome P450 2C9 (Homo sapiens, UniProt P11712). Put plainly: Activity of human CYP2C9 expressed in microsomes isolated from baculovirus infected insect cell assessed as enzyme-mediated 3-(4-((6-methoxy-1-methyl-1H-benzo[d]imidazol-2-yl)methoxy)phenyl)-2-(methylthio)propanoic acid formation at 20 uM after 2 hrs by radio-HPLC/LC-MS/MS analysis in presence of NADPH-generating system/SAM and UDPGA/SAM. In kind it is ADME.

In data set [5] the target is T1, Cytochrome P450 2D6. Put plainly: Activity of human CYP2D6 expressed in microsomes isolated from baculovirus infected insect cell assessed as enzyme-mediated 3-(4-((6-methoxy-1-methyl-1H-benzo[d]imidazol-2-yl)methoxy)phenyl)-2-(methylthio)propanoic acid formation at 20 uM after 2 hrs by radio-HPLC/LC-MS/MS analysis in presence of NADPH-generating system/SAM and UDPGA/SAM. In kind it is ADME.

Data set [6] addresses T1, Cytochrome P450 2D6. Put plainly: Activity of human CYP2D6 expressed in microsomes isolated from baculovirus infected insect cell assessed as enzyme-mediated (2S,3S,4S,5R,6R)-6-((1-carboxy-2-(4-((6-methoxy-1-methyl-1H-benzo[d]imidazol-2-yl)methoxy)phenyl)ethylthio)carbonylamino)-3,4,5-trihydroxytetrahydro-2H-pyran-2-carboxylic acid formation at 20 uM after 2 hrs by radio-HPLC/LC-MS/MS analysis in presence of NADPH-generating system/SAM. In kind it is ADME.

The target in another data set is Cytochrome P450 3A5 (Homo sapiens, UniProt P20815). Put plainly: Activity of human CYP3A5 expressed in microsomes isolated from baculovirus infected insect cell assessed as enzyme-mediated 3-(4-((6-methoxy-1-methyl-1H-benzo[d]imidazol-2-yl)methoxy)phenyl)-2-(methylthio)propanoic acid formation at 20 uM after 2 hrs by radio-HPLC/LC-MS/MS analysis in presence of NADPH-generating system/SAM and UDPGA/SAM. In kind it is ADME. Summed up:
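cDNA-expressed human CYP3A5 in baculovirus-insect-cell microsomes (1 mg/ml protein) was incubated with [¹⁴C]rivoglitazone (20 μM) in 50 mM potassium phosphate (pH 7.4) or 100 mM Tris-HCl (pH 7.5). NADPH-generating system: 2 mM NADP⁺, 20 mM glucose 6-phosphate, 2 units/ml G6PDH, 10 mM MgCl₂. Incubation ran 2 h at 37°C with shaking; insect-cell control supersomes served as control. Acetonitrile stop, supernatant concentrated, then radio-HPLC, LC-MS and LC-MS/MS.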

For the next data set, the target named is T2, Cytochrome P450 1A2 (Homo sapiens, UniProt P05177).
T2 sequence (P05177 whole entry): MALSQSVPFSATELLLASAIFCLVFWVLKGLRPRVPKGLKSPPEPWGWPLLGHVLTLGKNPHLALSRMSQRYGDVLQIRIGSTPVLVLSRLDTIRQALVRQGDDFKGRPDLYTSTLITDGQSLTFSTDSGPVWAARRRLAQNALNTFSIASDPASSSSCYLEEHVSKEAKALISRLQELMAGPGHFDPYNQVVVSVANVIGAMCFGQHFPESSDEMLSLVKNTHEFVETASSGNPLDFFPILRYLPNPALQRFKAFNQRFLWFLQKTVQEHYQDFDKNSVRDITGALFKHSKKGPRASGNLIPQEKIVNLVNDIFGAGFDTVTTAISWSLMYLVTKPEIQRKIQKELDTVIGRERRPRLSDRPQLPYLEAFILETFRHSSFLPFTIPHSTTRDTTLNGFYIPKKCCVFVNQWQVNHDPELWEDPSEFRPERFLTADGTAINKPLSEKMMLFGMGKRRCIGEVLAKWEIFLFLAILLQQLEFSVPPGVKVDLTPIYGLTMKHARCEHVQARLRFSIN
Briefly: Activity of human CYP1A2 expressed in microsomes isolated from baculovirus infected insect cell assessed as enzyme-mediated 2-hydroxy-3-(4-((6-methoxy-1-methyl-1H-benzo[d]imidazol-2-yl)methoxy)phenyl)propanamide formation at 20 uM after 2 hrs by radio-HPLC/LC-MS/MS analysis in presence of NADPH-generating system and NADPH-generating system/SAM. In kind it is ADME. An outline of the steps: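 Baculovirus/insect-cell microsomes expressing single human CYPs, 1 mg/ml protein, with 50 mM potassium phosphate (pH 7.4) or 100 mM Tris-HCl (pH 7.5). NADPH-generating system: 2 mM NADP⁺, 20 mM glucose 6-phosphate, 2 units/ml G6PDH, 10 mM MgCl₂. [¹⁴C]rivoglitazone at 20 μM, 2 h at 37°C with shaking. Control used insect-cell control supersomes. Stopped with acetonitrile; supernatant concentrated under nitrogen; metabolites analysed by radio-HPLC, LC-MS and LC-MS/MS.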

T1 sequence (P10635 whole entry): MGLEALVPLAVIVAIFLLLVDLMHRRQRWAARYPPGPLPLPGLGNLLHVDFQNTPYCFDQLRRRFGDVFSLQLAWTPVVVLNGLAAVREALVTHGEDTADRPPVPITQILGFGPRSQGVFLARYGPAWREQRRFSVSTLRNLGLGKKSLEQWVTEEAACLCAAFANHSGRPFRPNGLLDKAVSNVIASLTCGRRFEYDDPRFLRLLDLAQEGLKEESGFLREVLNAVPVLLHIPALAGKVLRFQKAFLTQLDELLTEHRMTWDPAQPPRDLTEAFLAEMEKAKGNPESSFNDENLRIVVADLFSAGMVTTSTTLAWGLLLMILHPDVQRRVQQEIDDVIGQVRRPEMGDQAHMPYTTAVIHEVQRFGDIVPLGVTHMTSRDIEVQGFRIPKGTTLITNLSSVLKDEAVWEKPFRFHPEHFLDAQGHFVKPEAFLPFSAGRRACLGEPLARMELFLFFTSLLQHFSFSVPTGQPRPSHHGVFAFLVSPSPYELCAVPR
Sequence of Cytochrome P450 3A5 (P20815 whole entry): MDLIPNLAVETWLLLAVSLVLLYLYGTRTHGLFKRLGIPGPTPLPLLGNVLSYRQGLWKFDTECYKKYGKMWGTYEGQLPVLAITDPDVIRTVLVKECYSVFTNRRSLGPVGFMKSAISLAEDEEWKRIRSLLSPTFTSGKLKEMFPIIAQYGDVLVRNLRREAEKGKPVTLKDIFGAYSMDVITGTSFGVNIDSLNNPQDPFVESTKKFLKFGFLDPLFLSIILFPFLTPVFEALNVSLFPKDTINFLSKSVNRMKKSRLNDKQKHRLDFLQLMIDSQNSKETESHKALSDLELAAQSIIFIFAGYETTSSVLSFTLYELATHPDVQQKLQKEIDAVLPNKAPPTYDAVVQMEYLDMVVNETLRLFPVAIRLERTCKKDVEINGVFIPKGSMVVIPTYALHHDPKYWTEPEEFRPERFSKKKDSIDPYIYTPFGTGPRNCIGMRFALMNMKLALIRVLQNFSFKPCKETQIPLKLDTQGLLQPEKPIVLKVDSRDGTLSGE
Sequence of Cytochrome P450 2C9 (P11712 whole entry): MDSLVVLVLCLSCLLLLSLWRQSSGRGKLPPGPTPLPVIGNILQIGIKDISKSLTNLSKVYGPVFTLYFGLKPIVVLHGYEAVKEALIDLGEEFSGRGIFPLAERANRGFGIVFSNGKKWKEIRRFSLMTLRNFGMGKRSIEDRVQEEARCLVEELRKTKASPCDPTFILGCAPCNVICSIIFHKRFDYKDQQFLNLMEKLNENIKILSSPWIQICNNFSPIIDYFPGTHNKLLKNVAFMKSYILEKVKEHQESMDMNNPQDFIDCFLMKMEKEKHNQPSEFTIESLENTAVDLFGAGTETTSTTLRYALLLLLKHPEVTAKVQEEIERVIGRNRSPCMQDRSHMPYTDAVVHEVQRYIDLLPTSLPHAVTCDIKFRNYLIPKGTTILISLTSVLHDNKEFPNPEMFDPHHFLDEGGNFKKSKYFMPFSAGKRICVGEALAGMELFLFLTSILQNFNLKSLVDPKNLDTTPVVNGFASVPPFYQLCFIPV
Sequence of Cytochrome P450 3A4 (P08684 whole entry): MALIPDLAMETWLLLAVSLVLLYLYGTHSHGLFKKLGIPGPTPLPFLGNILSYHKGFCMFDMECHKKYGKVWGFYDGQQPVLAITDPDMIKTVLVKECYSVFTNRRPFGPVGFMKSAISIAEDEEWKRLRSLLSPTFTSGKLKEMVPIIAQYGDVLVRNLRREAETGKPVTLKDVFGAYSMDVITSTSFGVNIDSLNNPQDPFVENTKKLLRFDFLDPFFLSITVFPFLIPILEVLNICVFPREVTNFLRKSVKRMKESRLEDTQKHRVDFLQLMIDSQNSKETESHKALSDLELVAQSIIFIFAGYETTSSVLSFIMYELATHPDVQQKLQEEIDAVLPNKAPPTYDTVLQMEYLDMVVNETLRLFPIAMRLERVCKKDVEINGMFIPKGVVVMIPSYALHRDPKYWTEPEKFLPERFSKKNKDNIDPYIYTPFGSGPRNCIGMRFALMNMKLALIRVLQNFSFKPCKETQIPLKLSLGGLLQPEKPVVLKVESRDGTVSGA

Take `COc1ccc2nc(COc3ccc(C[14CH]4SC(=O)NC4=O)cc3)n(C)c2c1.Cl` (racemic): the Drug metabolism entry in data set [1] is “metabolite_not_detected”; in [2], “metabolite_detected”; in data set [3] it was “metabolite_detected”; in the data set on Liver microsome, “metabolite_not_detected”; on Cytochrome P450 3A4 it was “metabolite_detected”; on Cytochrome P450 2D6 [4], “metabolite_detected”. In addition, the Drug metabolism result at Cytochrome P450 2C9 is recorded as “metabolite_not_detected”; at Cytochrome P450 2D6 [5], “metabolite_not_detected”; at Cytochrome P450 2D6 [6], “metabolite_not_detected”; at Cytochrome P450 3A5, “metabolite_not_detected”; on Cytochrome P450 1A2 it was “metabolite_detected”.
